# CHRM5 PAM – human M5 muscarinic receptor positive allosteric modulators, primary screen, CHO-K1 cells, Fluo-8 calcium fluorescence; Muscarinic acetylcholine receptor M5 (Homo sapiens), P08912; CHO-K1 hM5, ACh EC20 PAM; 0% = ACh EC20, 100% = ACh EC100; activation, % at 3 µM; hit rate 0.3% among 360,000; AID 624038, 2012;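 active = activation above the run cutoff, the mean activation of all test compounds plus 3 SD, cut at about 18% in these data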
# Target sequence (P08912 whole entry, looked up): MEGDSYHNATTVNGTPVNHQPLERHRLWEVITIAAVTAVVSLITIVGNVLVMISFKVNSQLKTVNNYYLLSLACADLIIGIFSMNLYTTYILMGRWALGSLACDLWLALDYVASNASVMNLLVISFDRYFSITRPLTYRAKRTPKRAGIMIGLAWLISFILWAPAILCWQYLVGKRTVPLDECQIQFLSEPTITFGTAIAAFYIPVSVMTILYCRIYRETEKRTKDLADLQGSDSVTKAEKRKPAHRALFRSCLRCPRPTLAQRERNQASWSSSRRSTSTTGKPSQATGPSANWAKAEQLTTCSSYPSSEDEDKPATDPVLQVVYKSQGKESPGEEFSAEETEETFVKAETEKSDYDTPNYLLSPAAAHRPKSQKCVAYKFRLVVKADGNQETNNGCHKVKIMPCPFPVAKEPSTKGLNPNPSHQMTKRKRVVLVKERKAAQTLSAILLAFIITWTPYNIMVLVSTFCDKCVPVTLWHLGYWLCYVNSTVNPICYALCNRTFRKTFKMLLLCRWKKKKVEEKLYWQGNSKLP
#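 Probe or stimulus: acetylcholine, EC20 level; Assay system: human M5 receptor in CHO-K1 cells; Schedule: compound preincubation 140 s before EC20 acetylcholine addition; Technique: intracellular calcium via Fluo-8 fluorescence; Dosing: single-point, 3 µM nominal; Read-out basis: percent activation from peak-over-basal fluorescence ratio, scaled EC20-to-EC100 acetylcholine; Repeats: one well per compound, no replicates.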
# M1 ag – human M1 muscarinic receptor agonists, primary screen, Fluo-8 calcium fluorescence, CHO-K1 cells, HTS; CHO-K1 hM1, agonist mode; 0% DMSO, 100% acetylcholine EC100; activation, % at 3 µM; hit rate 0.33% among 360,000; AID 588814, 2011;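 active = activation above the run's mean compound activation plus 3 SD, cut at about 16% in these data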;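 note: peak over basal fluorescence ratio within a 140 s kinetic read after compound addition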
# CHRM5 agonist – human M5 muscarinic receptor agonists, primary screen, CHO-K1 cells, Fluo-8 calcium fluorescence; AID 624037, 2012; CHO-K1 hM5 cells; 0% DMSO wells, 100% maximal acetylcholine response; activation, % at 3 µM; hit rate 0.19% among 360,000;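 active = activation above the run's mean over test compounds plus 3 SD, cut at about 23% in these data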;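 note: signal is peak over basal fluorescence ratio across the kinetic read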
# CHRM5 antagonist – human M5 muscarinic receptor antagonists, primary screen, CHO cells, Fluo-8 calcium fluorescence | hit rate 0.59% among 360,000 | inhibition, % at 3 µM | AID 624040, 2012 | CHO-hM5 cells, ACh EC80 | Muscarinic acetylcholine receptor M5 (Homo sapiens), P08912;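 active = inhibition above a per-plate cutoff, the mean of that plate's test compounds plus 3 SD, cut at about 27% in these data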;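 note: 0% = acetylcholine EC80 with DMSO and 100% = DMSO without agonist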
# CHRM1 PAM – human M1 muscarinic receptor positive allosteric modulators, primary screen, CHO-K1 cells, Fluo-8 calcium fluorescence, 1536-well | AID 588819, 2011 | activation, % at 3 µM | CHO-K1 hM1, ACh EC20; 0% = ACh EC20, 100% = maximal ACh | Muscarinic acetylcholine receptor M1 (Homo sapiens), P11229 | hit rate 0.088% among 360,000; in the data active = activation above about 19%, passing the limit was not always enough
# CHRM1 antagonist – human M1 muscarinic receptor antagonists, primary screen, CHO-K1 cells, Fluo-8 calcium fluorescence, 1536-well | Muscarinic acetylcholine receptor M1 (Homo sapiens), P11229 | CHO-K1 hM1, ACh EC80 antagonist | inhibition, % at 3 µM | hit rate 1.3% among 360,000 | AID 588852, 2011;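 active = percent inhibition above its own plate's cutoff, namely the mean of that plate's compound wells plus 3 SD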;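 note: peak over basal fluorescence ratio during 140 s after agonist addition; 0% = ACh EC80 plus DMSO and 100% = DMSO alone without agonist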
# Starred values were filed as active, the others as inactive. Rows were chosen to be rich in hits. Some 2.2% of all compounds tested hit in one or more screens of this group.
SMILES,CHRM5 PAM,M1 ag,CHRM5 agonist,CHRM5 antagonist,CHRM1 PAM,CHRM1 antagonist
CCOc1cc(C(=O)Nc2ccc(N3CCN(C(C)=O)CC3)cc2)cc(OCC)c1OCC,18.1*,-3.4,4.1,-8.3,0.6,-6.2
Nc1nc(SCc2ccc(Br)cc2)c2ncn(C3OC(CO)C(O)C3O)c2n1 (configuration not stated),17.1,-2.6,2.2,1.1,4.5,3.2
Cc1cc(C)nc(/N=C(\N)Nc2ccc(SC(F)F)cc2)n1,-36.7,19.1*,34.7*,14.6,-27.6,31.3
CCOC(=O)C1CCN(CC(O)COc2ccc(S(=O)(=O)N3CCCC3)cc2[N+](=O)[O-])CC1 (configuration not stated),-2.4,-8.5,-8.5,3.8,-23.8,39.5*
OCCN(Cc1ccccc1)Cc1ncccc1O,3.9,-3.0,-2.1,0.3,5.2,-11.9
N/C(Cc1ccccc1Sc1ccccc1)=N\O,-7.4,-0.7,-0.4,10.7,-2.0,1.9
O=C(NC(=S)NCC1CCCO1)c1ccc([N+](=O)[O-])cc1 (configuration not stated),1.1,-3.6,-2.6,-6.2,-7.1,9.3
CC(C)Cc1ccc(CN2CCCC(NC(=O)c3ccnn3C)C2)cc1 (configuration not stated),-8.7,0.0,-1.0,9.5,-9.6,-4.8
COc1ccc(CNC(=O)CCNC(=O)c2ccco2)cc1OC,-0.2,2.8,2.0,3.9,14.1,-16.1
CCc1[nH]nc(C(=O)NC2CCCN(Cc3ccccc3F)C2)c1C (configuration not stated),-1.0,-4.8,-9.5,0.1,-13.5,40.3*
O=C(Cc1ccc(S(=O)(=O)N2CCOCC2)s1)N1CCN(c2cccc(C(F)(F)F)c2)CC1,-11.6,2.0,9.1,24.8,-12.3,38.3*
Cc1cc(Cl)ccc1NC(=S)N1CCN(Cc2ccccc2)CC1,1.0,2.7,-1.7,0.5,1.9,2.3
CCN1CCN(c2ccc(S(=O)(=O)N3CCCCC3)cc2NC(=O)Cc2ccc(Cl)c(Cl)c2)CC1,-16.9,11.5,28.1*,20.3,-6.5,14.5
CCOc1cc(N2CCOCC2)c(OCC)cc1NC(=O)CN1CCN(Cc2ccc3c(c2)OCO3)CC1,1.8,-5.5,-1.8,4.2,12.7,-23.0
Cc1c(C(=O)NCc2cccc([N+](=O)[O-])c2)sc(=O)n1Cc1ccc(F)cc1,-12.5,-9.2,1.4,10.5,-33.3,39.2*
CN(c1ccccc1)S(=O)(=O)c1cccc(NC(=O)c2cccc(C#N)c2)c1,-16.4,0.6,5.9,32.9*,-22.3,29.7
CCOC(=O)C1CCCN(C(=O)CCCn2nnnc2CN2CCOCC2)C1 (configuration not stated),-0.7,48.7*,12.4,-7.6,-20.2,4.1
O=C(NC1CCN(Cc2ccccc2)CC1)C1COc2ccccc2O1 (configuration not stated),-42.8,-7.0,-13.3,63.9*,-21.6,83.0*
Cc1cc(-n2c(SCCC#N)nnc2-c2cccnc2)ccc1Cl,-4.3,-3.7,-1.6,3.2,2.6,2.1
CCOC(=O)C1CCCN(C(=O)COc2ccc(S(=O)(=O)N3CCOCC3)cc2)C1 (configuration not stated),-8.8,31.3*,11.8,1.1,-4.1,11.2

# High-throughput results: PubChem, The Scripps Research Institute Molecular Screening Center
